ChEMBL document CHEMBL1123716, “Synthesis and tumor uptake of 5-halo-1-(2'-fluoro-2'-deoxy-beta-D-ribofuranosyl)[2-14C]uracils” (J Med Chem, 1987)

Experiments:
Mus musculus [1] = experiment: Tissue distribution in BDF1 female mice bearing an implanted lewis lung tumor after intravenous injection in blood at 1 h.; type: ADME, organism-based; conditions: in vivo
Summary of the method: (§1)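 Female BDF1 mice (18–20 g) with implanted Lewis lung tumor received the 2-14C compound by tail vein, 23–193 kBq in normal saline, reconstituted from a dry film just before use. Animals were killed at set times and tissues taken for 14C counting by combustion and liquid scintillation. Values are percent injected dose per gram wet tissue, mean ± standard deviation, six animals.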

Mus musculus [2] = experiment: Tissue distribution in BDF1 female mice bearing an implanted lewis lung tumor after intravenous injection in lung at 0.5 h.; type: ADME, organism-based; conditions: in vivo
Summary of the method: (§2)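 Female BDF₁ mice (18–20 g) carrying transplanted Lewis lung tumor received 23–193 kBq of the [2-¹⁴C]-labeled nucleoside in normal saline via tail vein. The compound was stored as a dry film and reconstituted just before use. Animals were killed at set times, and tissue ¹⁴C was measured by combustion and liquid scintillation. Values are mean ± SD % injected dose per gram of wet tissue, n = 6.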

Mus musculus [3] = experiment: Tissue distribution in BDF1 female mice bearing an implanted lewis lung tumor after intravenous injection in git(Section of intestine) at 1 h.; type: ADME, organism-based; conditions: in vivo; summary of the method: as §1
Mus musculus [4] = experiment: Tissue distribution in BDF1 female mice bearing an implanted lewis lung tumor after intravenous injection in spleen at 2 h.; type: ADME, organism-based; conditions: in vivo; summary of the method: as §2
Mus musculus [5] = experiment: Tissue distribution in BDF1 female mice bearing an implanted lewis lung tumor after intravenous injection in bone at 0.25 h; type: ADME, organism-based; conditions: in vivo; summary of the method: as §1
Mus musculus [6] = experiment: Tissue distribution in BDF1 female mice bearing an implanted lewis lung tumor after intravenous injection in tumor at 8 h.; type: ADME, organism-based; conditions: in vivo
Summary of the method: (§3)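 Female BDF1 mice (18–20 g) carrying a transplanted Lewis lung tumor were given 23–193 kBq of the [2-14C]-labelled nucleoside in normal saline by tail vein. Animals were killed at set times. Tissue 14C was counted by liquid scintillation, after combustion or directly. Values are percent of injected dose per gram wet tissue, as mean ± standard deviation of six animals.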

Mus musculus [7] = experiment: Tissue distribution in BDF1 female mice bearing an implanted lewis lung tumor after intravenous injection in stomach at 8 h.; type: ADME, organism-based; conditions: in vivo; summary of the method: as §3
Mus musculus [8] = experiment: Tissue distribution in BDF1 female mice bearing an implanted lewis lung tumor after intravenous injection in liver at 8 h.; type: ADME, organism-based; conditions: in vivo; summary of the method: as §2
Mus musculus [9] = experiment: Tissue distribution in BDF1 female mice bearing an implanted lewis lung tumor after intravenous injection in blood at 2 h.; type: ADME, organism-based; conditions: in vivo; summary of the method: as §1
Mus musculus [10] = experiment: Tissue distribution in BDF1 female mice bearing an implanted lewis lung tumor after intravenous injection in git(Section of intestine) at 0.25 h.; type: ADME, organism-based; conditions: in vivo; summary of the method: as §1
Mus musculus [11] = experiment: Tissue distribution in BDF1 female mice bearing an implanted lewis lung tumor after intravenous injection in kidney at 2 h.; type: ADME, organism-based; conditions: in vivo; summary of the method: as §1
Mus musculus [12] = experiment: Tissue distribution in BDF1 female mice bearing an implanted lewis lung tumor after intravenous injection in bone at 0.5 h.; type: ADME, organism-based; conditions: in vivo; summary of the method: as §1
Mus musculus [13] = experiment: Tissue distribution in BDF1 female mice bearing an implanted lewis lung tumor after intravenous injection in kidney at 1 h.; type: ADME, organism-based; conditions: in vivo; summary of the method: as §1
Mus musculus [14] = experiment: Tissue distribution in BDF1 female mice bearing an implanted lewis lung tumor after intravenous injection in stomach at 2 h.; type: ADME, organism-based; conditions: in vivo; summary of the method: as §2
Mus musculus [15] = experiment: Tissue distribution in BDF1 female mice bearing an implanted lewis lung tumor after intravenous injection in spleen at 0.5 h.; type: ADME, organism-based; conditions: in vivo; summary of the method: as §2
Mus musculus [16] = experiment: Tissue distribution in BDF1 female mice bearing an implanted lewis lung tumor after intravenous injection in bone at 4 h.; type: ADME, organism-based; conditions: in vivo; summary of the method: as §1
Mus musculus [17] = experiment: Tissue distribution in BDF1 female mice bearing an implanted lewis lung tumor after intravenous injection in lung at 24 h.; type: ADME, organism-based; conditions: in vivo; summary of the method: as §2
Mus musculus [18] = experiment: Tissue distribution in BDF1 female mice bearing an implanted lewis lung tumor after intravenous injection in skin at 24 h.; type: ADME, organism-based, Skin of body; conditions: in vivo; summary of the method: as §2
Mus musculus [19] = experiment: Tissue distribution in BDF1 female mice bearing an implanted lewis lung tumor after intravenous injection in liver at 24 h.; type: ADME, organism-based; conditions: in vivo; summary of the method: as §2
Mus musculus [20] = experiment: Tissue distribution in BDF1 female mice bearing an implanted lewis lung tumor after intravenous injection in skin at 1 h.; type: ADME, organism-based, Skin of body; conditions: in vivo; summary of the method: as §2
Mus musculus [21] = experiment: Tissue distribution in BDF1 female mice bearing an implanted lewis lung tumor after intravenous injection in skin at 8 h.; type: ADME, organism-based, Skin of body; conditions: in vivo; summary of the method: as §2
Mus musculus [22] = experiment: Tissue distribution in BDF1 female mice bearing an implanted lewis lung tumor after intravenous injection in blood at 0.5 h.; type: ADME, organism-based; conditions: in vivo; summary of the method: as §1
Mus musculus [23] = experiment: Tissue distribution in BDF1 female mice bearing an implanted lewis lung tumor after intravenous injection in kidney at 0.25 h; type: ADME, organism-based; conditions: in vivo; summary of the method: as §1
Mus musculus [24] = experiment: Tissue distribution in BDF1 female mice bearing an implanted lewis lung tumor after intravenous injection in tumor at 24 h.; type: ADME, organism-based; conditions: in vivo; summary of the method: as §3
Mus musculus [25] = experiment: Tissue distribution in BDF1 female mice bearing an implanted lewis lung tumor after intravenous injection in skin at 0.5 h.; type: ADME, organism-based, Skin of body; conditions: in vivo; summary of the method: as §2
Mus musculus [26] = experiment: Tissue distribution in BDF1 female mice bearing an implanted lewis lung tumor after intravenous injection in muscle at 4 h.; type: ADME, organism-based; conditions: in vivo; summary of the method: as §2
Mus musculus [27] = experiment: Tissue distribution in BDF1 female mice bearing an implanted lewis lung tumor after intravenous injection in heart at 0.5 h.; type: ADME, organism-based; conditions: in vivo; summary of the method: as §1
Mus musculus [28] = experiment: Tissue distribution in BDF1 female mice bearing an implanted lewis lung tumor after intravenous injection in stomach at 0.5 h. Value in parentheses is organ to tumor ratio; type: ADME, organism-based; conditions: in vivo
Summary of the method: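 Female BDF₁ mice (18–20 g) with implanted Lewis lung tumor were given 23–193 kBq of the [2-¹⁴C] nucleoside in normal saline by tail vein. Tissue ¹⁴C was counted by combustion and liquid scintillation, with n = 6 per time point. The organ-to-tumor ratio was derived from the % injected dose per gram of wet tissue in the organ and in the tumor.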

Mus musculus [29] = experiment: Tissue distribution in BDF1 female mice bearing an implanted lewis lung tumor after intravenous injection in lung at 8 h.; type: ADME, organism-based; conditions: in vivo; summary of the method: as §2
Mus musculus [30] = experiment: Tissue distribution in BDF1 female mice bearing an implanted lewis lung tumor after intravenous injection in heart at 2 h.; type: ADME, organism-based; conditions: in vivo; summary of the method: as §1
Mus musculus [31] = experiment: Tissue distribution in BDF1 female mice bearing an implanted lewis lung tumor after intravenous injection in git(Section of intestine) at 4 h.; type: ADME, organism-based; conditions: in vivo; summary of the method: as §1
Mus musculus [32] = experiment: Tissue distribution in BDF1 female mice bearing an implanted lewis lung tumor after intravenous injection in skin at 4 h.; type: ADME, organism-based, Skin of body; conditions: in vivo; summary of the method: as §2
Mus musculus [33] = experiment: Tissue distribution in BDF1 female mice bearing an implanted lewis lung tumor after intravenous injection in lung at 2 h.; type: ADME, organism-based; conditions: in vivo; summary of the method: as §2
Mus musculus [34] = experiment: Tissue distribution in BDF1 female mice bearing an implanted lewis lung tumor after intravenous injection in bone at 8 h.; type: ADME, organism-based; conditions: in vivo; summary of the method: as §1
Mus musculus [35] = experiment: Radioactive constituent of 5-fluorouracil in urine at 0.5 hr time interval after intravenous injection into BDF1 female mice bearing lewis lung tumor; type: ADME, organism-based; conditions: in vivo
Summary of the method: (§4)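 Radiolabeled nucleoside given in normal saline by tail vein, 23–193 kBq per mouse, to female BDF1 mice (18–20 g) carrying transplanted Lewis lung tumor. Urine was collected when the animals were killed. Components were identified by reverse-phase HPLC with UV at 256 nm on urine spiked with reference compounds, matched to liquid scintillation counts of the eluate. Each is reported as a percent of total urine radioactivity.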

Mus musculus [36] = experiment: Radioactive constituent in urine at 2 hr time interval after intravenous injection into BDF1 female mice bearing lewis lung tumor; type: ADME, organism-based; conditions: in vivo; summary of the method: as §4
Mus musculus [37] = experiment: Tissue distribution in BDF1 female mice bearing an implanted lewis lung tumor after intravenous injection in kidney at 0.25 h.; type: ADME, organism-based; conditions: in vivo; summary of the method: as §1
Mus musculus [38] = experiment: Tissue distribution in BDF1 female mice bearing an implanted lewis lung tumor after intravenous injection in stomach at 0.25 h.; type: ADME, organism-based; conditions: in vivo; summary of the method: as §2
[39] = Total urine activity excreted at 8 hr was estimated from the measurement of loss of tissue activity; type: ADME, tissue-based

For O=c1[nH]c(=O)n([C@H]2O[C@@H](CO)[C@H](O)[C@H]2F)cc1Cl, the Tissue distribution (Mus musculus [1]) was 0.58, the Tissue distribution (Mus musculus [2]) was 1.41 and the Tissue distribution (Mus musculus [3]) was 0.38. It also gave a Tissue distribution (Mus musculus [4]) of 0.34, a Tissue distribution (Mus musculus [5]) of 0.77 and a Tissue distribution (Mus musculus [6]) of 0.07. For the same compound, the Tissue distribution (Mus musculus [7]) was 0.05, the Tissue distribution (Mus musculus [8]) was 0.03 and the Tissue distribution (Mus musculus [9]) was 0.18. The Tissue distribution (Mus musculus [10]) was 1.91, the Tissue distribution (Mus musculus [11]) was 1.6 and the Tissue distribution (Mus musculus [12]) was 0.41. For the same compound, the Tissue distribution (Mus musculus [13]) was 7.28, the Tissue distribution (Mus musculus [14]) was 0.31 and the Tissue distribution (Mus musculus [15]) was 1.08. For the same compound, the Tissue distribution (Mus musculus [16]) was 0.04, the Tissue distribution (Mus musculus [17]) was 0.01 and the Tissue distribution (Mus musculus [18]) was 0.01. The Tissue distribution (Mus musculus [19]) was 0.02, the Tissue distribution (Mus musculus [20]) was 0.36 and the Tissue distribution (Mus musculus [21]) was 0.02. For the same compound, the Tissue distribution (Mus musculus [22]) was 1.82, the Tissue distribution (Mus musculus [23]) was 36.2 and the Tissue distribution (Mus musculus [24]) was 0.03. For the same compound, the Tissue distribution (Mus musculus [25]) was 1.24, the Tissue distribution (Mus musculus [26]) was 0.05 and the Tissue distribution (Mus musculus [27]) was 1.56. The Tissue distribution (Mus musculus [28]) was 0.75, the Tissue distribution (Mus musculus [29]) was 0.03 and the Tissue distribution (Mus musculus [30]) was 0.17. The Tissue distribution (Mus musculus [31]) was 0.06, the Tissue distribution (Mus musculus [32]) was 0.04 and the Tissue distribution (Mus musculus [33]) was 0.14. It also gave a Tissue distribution (Mus musculus [34]) of 0.02.

In the case of O=c1[nH]c(=O)n([C@H]2O[C@@H](CO)[C@H](O)[C@H]2F)cc1F, the Tissue distribution (Mus musculus [1]) is reported as 0.54, the Tissue distribution (Mus musculus [2]) is reported as 1.43 and the Tissue distribution (Mus musculus [3]) is reported as 0.71. For the same compound, the Tissue distribution (Mus musculus [4]) was 0.29, the Tissue distribution (Mus musculus [6]) was 0.05 and the Tissue distribution (Mus musculus [7]) was 0.01. It also gave a Tissue distribution (Mus musculus [8]) of 0.01, a Tissue distribution (Mus musculus [9]) of 0.06 and a Tissue distribution (Mus musculus [10]) of 3.35. It also gave a Tissue distribution (Mus musculus [11]) of 0.84, a Tissue distribution (Mus musculus [12]) of 0.85 and a Total radioactivity (Mus musculus [35]) of 2.1%. For the same compound, the Tissue distribution (Mus musculus [13]) was 8.21, the Total radioactivity (Mus musculus [36]) was 88.5% and the Tissue distribution (Mus musculus [14]) was 0.07. It also gave a Tissue distribution (Mus musculus [15]) of 3.77, a Tissue distribution (Mus musculus [16]) of 0.07 and a Tissue distribution (Mus musculus [17]) of 0.005. The Tissue distribution (Mus musculus [18]) was 0.004, the Tissue distribution (Mus musculus [19]) was 0.005 and the Tissue distribution (Mus musculus [20]) was 0.43. The Tissue distribution (Mus musculus [21]) was 0.01, the Tissue distribution (Mus musculus [22]) was 1.59 and the Tissue distribution (Mus musculus [37]) was 47.4. It also gave a Tissue distribution (Mus musculus [24]) of 0.02, a Tissue distribution (Mus musculus [25]) of 1.18 and a Tissue distribution (Mus musculus [26]) of 0.02. It also gave a Tissue distribution (Mus musculus [27]) of 1.71, a Tissue distribution (Mus musculus [29]) of 0.01 and a Tissue distribution (Mus musculus [30]) of 0.08. It also gave a Tissue distribution (Mus musculus [31]) of 0.04, a Tissue distribution (Mus musculus [32]) of 0.11 and a Tissue distribution (Mus musculus [38]) of 2.18. For the same compound, the Total urine activity [39] was 0.2%, the Tissue distribution (Mus musculus [33]) was 0.07 and the Tissue distribution (Mus musculus [34]) was 0.03.
